# The source made the active and inactive calls. The calls are words filed in the database; no cut-off is given here.
# How the values were obtained:
# [1] = tested on: Rattus norvegicus; assay: Effect of compound on 5-Hydroxy tryptamine accumulation upon subcutaneous administration in the corpus striatum of rat brain; type: functional; details: sc
# [2] = molecular target: T1, D(1A) dopamine receptor (Rattus norvegicus, UniProt P18901); assay: In vitro binding activity against dopamine receptor D1 from homogenized rat brain, using [3H]SCH-23390 as the radioligand.
# Method in brief: (§1)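 Rat striatal membranes prepared in 50 mM potassium phosphate pH 7.4 and centrifuged at 25000g. Incubated with 0.2 nM [3H]SCH 23390 (1 mg original tissue) for 60 min at 30 °C, then separated by rapid filtration. Specific binding defined with 1 μM cis-(Z)-flupentixol.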
# [3] = tested on: Rattus norvegicus; assay: Effect of compound on 5-Hydroxy tryptamine accumulation upon subcutaneous administration in the hemisphere of rat brain; type: functional; details: sc
# [4] = tested on: Rattus norvegicus; assay: Effect on Dopa accumulation upon subcutaneous administration in the limbic system of rat brain; type: functional; details: sc
# [5] = tested on: Rattus norvegicus; assay: Effect of compound on 5-Hydroxy tryptamine accumulation upon subcutaneous administration in the limbic system of rat brain; type: functional; details: sc
# [6] = tested on: Rattus norvegicus; assay: Effect on Dopa accumulation upon subcutaneous administration in the corpus striatum of rat brain; type: functional; details: sc
# [7] = tested on: Rattus norvegicus; assay: Effect on Dopa accumulation upon subcutaneous administration in the hemispheres of rat brain; type: functional; details: sc
# [8] = tested on: Rattus norvegicus; assay: Effect on motor activity in rats at a dose of 12.5 uM/Kg; type: functional
# [9] = tested on: Rattus norvegicus; assay: Effect of compound on 5-Hydroxy transaminase accumulation upon subcutaneous administration in the corpus striatum of rat brain; I - inactive at highest dose (50 umol/kg); type: functional, organism-based
# [10] = tested on: Rattus norvegicus; assay: Effect of compound on 5-Hydroxy transaminase accumulation upon subcutaneous administration in the limbic system of rat brain; I - inactive at highest dose (50 umol/kg); type: functional, organism-based
# [11] = tested on: Rattus norvegicus; assay: Effect of compound on 5-Hydroxy transaminase accumulation upon subcutaneous administration in the hemisphere of rat brain; I - inactive at highest dose (50 umol/kg); type: functional, organism-based
# [12] = tested on: Rattus norvegicus; assay: Effect on Dopa accumulation upon subcutaneous administration in the hemispheres of rat brain; I - inactive at highest dose (50 umol/kg); type: functional, organism-based
# [13] = tested on: Rattus norvegicus; assay: Effect of compound on 5-Hydroxy transaminase accumulation upon subcutaneous administration in the limbic system of rat brain; type: functional; details: sc
# Method in brief: (§2)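 Male Sprague-Dawley rats (200-300 g) were dosed subcutaneously at 5 mL/kg with neutral-pH solutions. Dose-response curves used four to six dose levels (n = 4) per substance and per brain area, up to 50 μmol/kg. 5-HTP was measured in dissected brain regions by HPLC with electrochemical detection, and ED50 values were derived from the curves.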
# [14] = tested on: Rattus norvegicus; assay: Effect of compound on 5-Hydroxy transaminase accumulation upon subcutaneous administration in the hemisphere of rat brain; type: functional; details: sc; method in brief: as §2
# [15] = tested on: Rattus norvegicus; assay: Effect of compound on 5-Hydroxy transaminase accumulation upon subcutaneous administration in the corpus striatum of rat brain; type: functional; details: sc
# Method in brief: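 Male Sprague-Dawley rats (200-300 g) received the compound subcutaneously at 5 mL/kg in neutral-pH solution, at four to six dose levels up to 50 μmol/kg (n = 4 per dose). 5-HTP in the corpus striatum was measured by HPLC with electrochemical detection. A separate dose-response curve per substance and brain area gave ED50 values.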
# [16] = tested on: Rattus norvegicus; assay: Effect on Dopa accumulation upon subcutaneous administration in the limbic system of rat brain; I - inactive at highest dose (50 umol/kg); type: functional, organism-based
# [17] = organism: Rattus norvegicus; assay: […]; type: functional, organism-based; details: Striatum
# [18] = tested on: Rattus norvegicus; assay: Effect on Dopa accumulation upon subcutaneous administration in the hemispheres of rat brain (partial response); type: functional; details: sc
# [19] = tested on: Rattus norvegicus; assay: Effect on motor activity in rats at a dose of 2 uM/Kg; type: functional
# [20] = molecular target: T1, D(1A) dopamine receptor; assay: In vitro binding activity against dopamine D1 receptor from homogenized rat brain, using [3H]SCH-23390 as the radioligand; method in brief: as §1
# [21] = molecular target: T2, D(2) dopamine receptor (Rattus norvegicus, UniProt P61169); assay: In vitro binding activity against Dopamine receptor D2 from homogenized rat brain, using [3H]spiperone as the radioligand
# Method in brief: (§3)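 Rat striatal membranes in 50 mM potassium phosphate buffer (pH 7.4 at 25 °C), pellets homogenized in 1300 volumes. Incubated with 0.5 nM [3H]spiperone (3 mg original tissue) for 10 min at 37 °C, then terminated by rapid vacuum filtration and counted by liquid scintillation. Nonspecific binding defined with 10 μM 6,7-ADTN; specific binding 70-80% of total.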
# [22] = tested on: Rattus norvegicus; assay: Effect on motor activity in rats at a dose of 4 uM/Kg; type: functional
# [23] = tested on: Rattus norvegicus; assay: Effect of compound on 5-Hydroxy tryptamine accumulation upon subcutaneous administration in the hemisphere of rat brain (partial response); type: functional; details: sc
# [24] = molecular target: T3, 5-hydroxytryptamine receptor 1A (Rattus norvegicus, UniProt P19327); assay: In vitro binding activity against 5-hydroxytryptamine 1A receptor from homogenized rat brain, using [3H]-8-OH-DPAT as the radioligand
# T3 sequence (P19327 whole entry): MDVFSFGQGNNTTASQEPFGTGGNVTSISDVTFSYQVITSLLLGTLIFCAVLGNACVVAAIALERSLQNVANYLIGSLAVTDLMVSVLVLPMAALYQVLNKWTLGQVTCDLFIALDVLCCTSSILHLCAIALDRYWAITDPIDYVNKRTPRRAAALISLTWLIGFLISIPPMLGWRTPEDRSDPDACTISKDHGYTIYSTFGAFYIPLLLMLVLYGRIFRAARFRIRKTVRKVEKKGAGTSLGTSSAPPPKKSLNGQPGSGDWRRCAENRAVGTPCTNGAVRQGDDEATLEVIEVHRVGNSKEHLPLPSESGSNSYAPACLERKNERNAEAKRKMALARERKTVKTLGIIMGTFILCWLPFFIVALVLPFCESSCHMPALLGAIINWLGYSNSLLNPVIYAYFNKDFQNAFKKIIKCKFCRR
# Method in brief: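 Whole rat brain minus brainstem and cerebellum, homogenized in 50 mM Tris pH 8.0 with 120 mM NaCl, 4 mM CaCl2 and 4 mM MgCl2. Membranes preincubated 10 min at 37 °C, then resuspended with 10 μM pargyline. Incubated in triplicate with 1 nM [3H]-8-OH-DPAT (0.1% ascorbic acid) for 15 min at 37 °C, then filtered. Nonspecific binding defined with 10 μM 5-HT. IC50 from semilog linear regression.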
# [25] = molecular target: T1, D(1A) dopamine receptor; assay: In vitro binding activity against Dopamine receptor D1 from homogenized rat brain, using [3H]SCH-23390 as the radioligand; method in brief: as §1
# [26] = molecular target: T2, D(2) dopamine receptor; assay: In vitro binding activity against dopamine receptor D2 from homogenized rat brain, using [3H]spiperone as the radioligand; method in brief: as §3
# T1 sequence (P18901 whole entry): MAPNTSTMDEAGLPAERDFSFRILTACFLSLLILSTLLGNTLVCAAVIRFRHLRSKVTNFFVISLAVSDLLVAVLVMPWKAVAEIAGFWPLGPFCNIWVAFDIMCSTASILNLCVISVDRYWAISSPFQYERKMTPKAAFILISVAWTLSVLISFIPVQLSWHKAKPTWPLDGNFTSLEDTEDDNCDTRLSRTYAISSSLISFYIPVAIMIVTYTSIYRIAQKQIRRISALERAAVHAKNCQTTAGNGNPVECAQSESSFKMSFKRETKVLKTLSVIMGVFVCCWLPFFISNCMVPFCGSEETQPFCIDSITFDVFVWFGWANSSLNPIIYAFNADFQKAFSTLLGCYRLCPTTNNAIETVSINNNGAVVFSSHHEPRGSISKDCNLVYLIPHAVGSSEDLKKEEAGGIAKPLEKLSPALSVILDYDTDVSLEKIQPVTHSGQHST
# T2 sequence (P61169 whole entry): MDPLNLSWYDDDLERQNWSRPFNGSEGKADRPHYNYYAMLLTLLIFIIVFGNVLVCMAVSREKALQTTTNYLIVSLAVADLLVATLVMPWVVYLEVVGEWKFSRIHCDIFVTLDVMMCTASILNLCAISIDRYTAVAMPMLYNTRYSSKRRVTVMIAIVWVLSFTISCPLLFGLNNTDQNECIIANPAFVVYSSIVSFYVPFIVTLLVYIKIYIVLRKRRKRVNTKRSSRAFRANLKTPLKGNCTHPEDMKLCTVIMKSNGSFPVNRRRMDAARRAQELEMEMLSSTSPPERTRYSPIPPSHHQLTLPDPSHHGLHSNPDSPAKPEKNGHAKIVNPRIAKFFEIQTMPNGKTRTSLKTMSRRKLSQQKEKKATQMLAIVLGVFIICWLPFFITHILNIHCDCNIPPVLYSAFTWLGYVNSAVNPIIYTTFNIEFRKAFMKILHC
structure (smiles),measurement,setting,value
CN(C)[C@H]1CCc2ccc3[nH]ccc3c2C1,ED50,[1],3.7 µmol/kg
same,IC50,[2],29.2 µM
same,ED50,[3],3.7 µmol/kg
same,ED50,[4],4.2 µmol/kg
same,ED50,[5],3.7 µmol/kg
same,ED50,[6],8 µmol/kg
same,ED50,[7],10 µmol/kg
same,Motor activity,[8],22 accumulated counts 30min-1
CCCN(CCC)[C@@H]1CCc2ccc(O)cc2C1,ED50,[9],inactive
same,ED50,[4],0.0095 µmol/kg
same,ED50,[10],inactive
same,ED50,[11],inactive
same,ED50,[6],0.011 µmol/kg
same,ED50,[12],inactive
CCCN(CCC)[C@H]1CCc2cccc(O)c2C1,ED50,[13],0.061 µmol/kg
same,ED50,[14],0.077 µmol/kg
same,ED50,[15],0.065 µmol/kg
same,ED50,[16],inactive
same,ED50,[17],inactive
same,ED50,[12],inactive
CN(C)[C@@H]1CCc2ccc3[nH]ccc3c2C1,ED50,[1],0.1 µmol/kg
same,IC50,[2],20.4 µM
same,ED50,[3],0.4 µmol/kg
same,ED50,[4],0.3 µmol/kg
same,ED50,[5],0.4 µmol/kg
same,ED50,[6],0.4 µmol/kg
same,ED50,[18],2 µmol/kg
same,Motor activity,[19],130 accumulated counts 30min-1
CCCN(CCC)C1CCc2cccc(O)c2C1 (racemic) [8-OH-DPAT],IC50,[20],> 100 µM
same,IC50,[21],5.76 µM
CN(C)C1CCc2ccc3[nH]ccc3c2C1 (racemic),ED50,[1],0.2 µmol/kg
same,IC50,[2],19.7 µM
same,ED50,[4],0.3 µmol/kg
same,ED50,[5],0.3 µmol/kg
same,ED50,[6],0.4 µmol/kg
same,Motor activity,[22],90 accumulated counts 30min-1
same,ED50,[23],0.4 µmol/kg
same,ED50,[18],4 µmol/kg
CCCN(CCC)[C@@H]1CCc2cccc(O)c2C1,ED50,[13],0.036 µmol/kg
same,ED50,[14],0.05 µmol/kg
same,ED50,[15],0.047 µmol/kg
same,ED50,[16],inactive
same,ED50,[17],inactive
same,ED50,[12],inactive
CCN(CC)C(=O)N[C@H]1C[C@@H]2c3cccc4[nH]cc(c34)C[C@H]2N(C)C1 [TERGURIDE],IC50,[24],0.025 µM
same,IC50,[25],0.069 µM
same,IC50,[26],0.004 µM
